Laboratory results from ChEMBL document CHEMBL5038571, “Design and Synthesis of EZH2-Based PROTACs to Degrade the PRC2 Complex for Targeting the Noncatalytic Activity of EZH2” (J Med Chem, 2021).
Activity calls are given as the source filed them. The calls are words filed in the database; no cut-off is given here.

Assays:
[1] = molecular target: T1, Protein cereblon/Histone-lysine N-methyltransferase EZH2 (Homo sapiens) (UniProt Q15910+Q96SW2); experiment: PROTAC activity at CRBN E3 ligase/EZH2 in PRC2 complex in human WSUDLCL2 cells assessed as reduction in H3K27me3 protein level at 1 uM measured after 48 to 72 hrs by Western blot analysis; format: cell-based; conditions: time 48-72 hrs
WSUDLCL2 [2] = experiment: Upregulation of TXINP mRNA expression in human WSUDLCL2 cells at 1 uM incubated for 48 hrs by qRT-PCR analysis; format: functional, cell-based
Summary of the method: (§1)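 WSU-DLCL-2 or Pfeiffer cells treated 48 h. Trizol RNA extraction, reverse transcription, SYBR qPCR (95 °C 30 s; 40 cycles of 95 °C 6 s, 60 °C 20 s). mRNA normalized to DMSO-treated cells; mean ± SD of three independent experiments, t-test.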

[3] = molecular target: Polycomb protein SUZ12 (Homo sapiens) (UniProt Q15022); experiment: Binding affinity to SUZ12 in human WSUDLCL2 cells assessed as thermal stability by measuring shift in temperature at 60 uM pretreated with proteasome inhibitor MG132 for 1 hr followed by compound addition incubated for 2 hrs by cellular thermal shift based Western blot analysis; format: cell-based
Summary of the method: (§2)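 Cellular thermal shift: cells suspended at 1.5 × 10⁶/mL and pretreated with MG-132 (5 μM, 1 h), then given 60 μM compound for 2 h with a DMSO control. Cells were lysed in RIPA with cocktail for 1 h. Supernatant aliquots were heated 6 min at 45, 48, 51, 54, 57 and 60 °C and centrifuged 15 min. Soluble protein was immunoblotted; bands quantified by densitometry; three independent experiments.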

[4] = molecular target: T1, Protein cereblon/Histone-lysine N-methyltransferase EZH2 (Homo sapiens); experiment: PROTAC activity at CRBN E3 ligase/EZH2 in PRC2 complex in human WSUDLCL2 cells assessed as induction of EZH2 degradation incubated for 48 hrs by Western blot analysis; format: cell-based; conditions: dose 1-10 µM
Summary of the method: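 WSU-DLCL-2 cells treated 48 h (1 μM for the single-concentration screen), lysed; SDS-PAGE, nitrocellulose transfer, 5% milk block, primary antibody 4 °C overnight, chemiluminescence. Bands quantified by densitometry, normalized to GAPDH, expressed relative to DMSO-treated cells; mean ± SD of three independent experiments, t-test.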

NCI-H1299 = experiment: Downregulation of CEP76 mRNA expression in human NCI-H1299 cells at 10 uM incubated for 48 hrs by qRT-PCR analysis; format: functional, cell-based
Summary of the method: (§3)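 Cells treated 48 h. Total RNA extracted with Trizol, reverse-transcribed, and SYBR RT-qPCR run: 95 °C 30 s, then 40 cycles of 95 °C 6 s and 60 °C 20 s. mRNA normalized to the DMSO-treated group. Mean SD of three independent experiments, t-test versus DMSO.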

[5] = molecular target: T1, Protein cereblon/Histone-lysine N-methyltransferase EZH2 (Homo sapiens); experiment: PROTAC activity at CRBN E3 ligase/EZH2 in PRC2 complex in human WSUDLCL2 cells assessed as downregulation of EZH2 expression at 1 uM pretreated with EPZ6438 for 4 hrs followed by compound addition and measured after 48 hrs by Western blot analysis; format: cell-based
Summary of the method: (§4)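 WSU-DLCL-2 cells pretreated 4 h with the named inhibitor, then compound added and incubated a further 48 h. EZH2, SUZ12, EED and RbAp48 measured by western blot (nitrocellulose transfer, skim-milk block, primary antibody overnight at 4 °C, chemiluminescent detection).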

WSUDLCL2 [6] = experiment: Upregulation of ADRB2 mRNA expression in human WSUDLCL2 cells at 1 uM incubated for 48 hrs by qRT-PCR analysis; format: functional, cell-based; summary of the method: as §1
[7] = molecular target: Histone-lysine N-methyltransferase EZH2 (Homo sapiens, UniProt Q15910); format: cell-based, Sf9
[8] = molecular target: T1, Protein cereblon/Histone-lysine N-methyltransferase EZH2 (Homo sapiens); experiment: PROTAC activity at CRBN E3 ligase/EZH2 in PRC2 complex in human WSUDLCL2 cells assessed as induction of SUZ12 degradation at 1 uM measured up to 2 hrs by Western blot analysis; format: cell-based; conditions: time hrs <=2
[9] = molecular target: T1, Protein cereblon/Histone-lysine N-methyltransferase EZH2 (Homo sapiens); experiment: PROTAC activity at CRBN E3 ligase/EZH2 in PRC2 complex in human WSUDLCL2 cells assessed as effect on EED mRNA expression at 1 uM incubated for 48 hrs by RT-qPCR analysis; format: cell-based
Summary of the method: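 WSU-DLCL-2 cells treated 48 h with 1 μM compound. Total RNA extracted with Trizol and reverse-transcribed. SYBR qPCR run as 95 °C 30 s, then 40 cycles of 95 °C 6 s and 60 °C 20 s. PRC2 subunit mRNA normalized to the DMSO-treated group; mean SD, t-test.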

[10] = molecular target: T1, Protein cereblon/Histone-lysine N-methyltransferase EZH2 (Homo sapiens); experiment: PROTAC activity at CRBN E3 ligase/EZH2 in PRC2 complex in human WSUDLCL2 cells assessed as induction of EED degradation by measuring reduction in EED protein level at 1 uM measured after 48 to 72 hrs by Western blot analysis; format: cell-based; conditions: time 48-72 hrs
[11] = molecular target: T1, Protein cereblon/Histone-lysine N-methyltransferase EZH2 (Homo sapiens); experiment: PROTAC activity at CRBN E3 ligase/EZH2 in PRC2 complex in human A2780 cells assessed as induction of EED degradation by measuring reduction in EED protein level at 1 uM incubated for 48 hrs by Western blot analysis; format: cell-based
Summary of the method: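 Cancer cell lines exposed to 1 μM compound for 48 h. Lysates immunoblotted (SDS-PAGE, nitrocellulose, 5% milk block, primary antibody overnight at 4 °C) for EZH2, SUZ12, EED, RbAp48 and H3K27me3. Bands quantified by densitometry and normalized to GAPDH.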

WSUDLCL2 [12] = experiment: Inhibition of PRC2 in human WSUDLCL2 cells assessed as suppression H3K27 dimethylation incubated for 48 hrs by Western blot analysis; format: cell-based
Summary of the method: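 Lysates run on SDS-PAGE and transferred to nitrocellulose. Membranes blocked with 5% skim milk for 2 h, primary antibody applied overnight at 4 °C, then secondary antibody and chemiluminescent detection of histone H3 methylation marks.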

[13] = molecular target: T1, Protein cereblon/Histone-lysine N-methyltransferase EZH2 (Homo sapiens); experiment: PROTAC activity at CRBN E3 ligase/EZH2 in PRC2 complex in human WSUDLCL2 cells assessed as downregulation of EED expression at 1 uM pretreated with EED226 for 4 hrs followed by compound addition and measured after 48 hrs by Western blot analysis; format: cell-based; summary of the method: as §4
[14] = molecular target: Polycomb protein EED (Homo sapiens) (UniProt O75530); experiment: Binding affinity to EED in human WSUDLCL2 cells assessed as thermal stability by measuring shift in temperature at 60 uM pretreated with proteasome inhibitor MG132 for 1 hr followed by compound addition incubated for 2 hrs by cellular thermal shift based Western blot analysis; format: cell-based; summary of the method: as §2
[15] = molecular target: T1, Protein cereblon/Histone-lysine N-methyltransferase EZH2 (Homo sapiens); experiment: PROTAC activity at CRBN E3 ligase/EZH2 in PRC2 complex in human WSUDLCL2 cells assessed as induction of EED degradation at 1 uM incubated for 48 hrs by Western blot analysis relative to control; format: cell-based
Summary of the method: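 WSU-DLCL-2 cells exposed to 1 μM compound for 48 h, with DMSO-treated cells as control. Bands quantified by densitometry and normalized to GAPDH. Mean SD from three independent experiments, t-test versus DMSO.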

A549 = experiment: Downregulation of CENPK mRNA expression in human A549 cells at 10 uM incubated for 48 hrs by qRT-PCR analysis; format: functional, cell-based; summary of the method: as §3

T1 sequence (Q15910 whole entry, looked up): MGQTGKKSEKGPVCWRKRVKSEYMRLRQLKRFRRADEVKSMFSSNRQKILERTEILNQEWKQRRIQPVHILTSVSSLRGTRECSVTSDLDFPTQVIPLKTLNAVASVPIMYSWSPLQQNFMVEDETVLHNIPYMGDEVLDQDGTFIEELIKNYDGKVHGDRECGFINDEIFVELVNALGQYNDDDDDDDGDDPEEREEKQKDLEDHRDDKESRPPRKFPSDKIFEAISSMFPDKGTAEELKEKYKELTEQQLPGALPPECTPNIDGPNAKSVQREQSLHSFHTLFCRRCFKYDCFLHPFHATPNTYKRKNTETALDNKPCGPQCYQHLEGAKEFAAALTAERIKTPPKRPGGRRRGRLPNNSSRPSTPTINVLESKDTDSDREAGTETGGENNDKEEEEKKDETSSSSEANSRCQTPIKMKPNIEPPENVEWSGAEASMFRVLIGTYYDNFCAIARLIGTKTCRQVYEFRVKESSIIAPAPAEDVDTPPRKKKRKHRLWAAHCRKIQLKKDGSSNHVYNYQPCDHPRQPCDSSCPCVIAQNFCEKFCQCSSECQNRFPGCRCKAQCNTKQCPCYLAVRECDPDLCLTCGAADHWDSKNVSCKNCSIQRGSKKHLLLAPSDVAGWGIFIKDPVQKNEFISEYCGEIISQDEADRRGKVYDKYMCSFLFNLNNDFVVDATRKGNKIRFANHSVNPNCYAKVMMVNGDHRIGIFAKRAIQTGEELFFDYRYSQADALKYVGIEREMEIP
T1 sequence (Q96SW2 whole entry, looked up): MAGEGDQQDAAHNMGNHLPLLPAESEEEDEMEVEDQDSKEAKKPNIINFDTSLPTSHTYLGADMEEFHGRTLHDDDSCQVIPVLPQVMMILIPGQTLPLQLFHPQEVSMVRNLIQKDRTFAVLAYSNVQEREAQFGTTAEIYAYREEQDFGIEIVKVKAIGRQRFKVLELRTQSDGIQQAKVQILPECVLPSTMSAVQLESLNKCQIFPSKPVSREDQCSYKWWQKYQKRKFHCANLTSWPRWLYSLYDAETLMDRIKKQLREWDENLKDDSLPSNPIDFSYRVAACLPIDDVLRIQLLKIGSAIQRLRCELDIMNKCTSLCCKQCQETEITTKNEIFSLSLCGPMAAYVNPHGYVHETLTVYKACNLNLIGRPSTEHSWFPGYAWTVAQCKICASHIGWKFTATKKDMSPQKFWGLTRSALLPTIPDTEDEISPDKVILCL
Polycomb protein EED (Homo sapiens), sequence (O75530 2-441 limits assumed): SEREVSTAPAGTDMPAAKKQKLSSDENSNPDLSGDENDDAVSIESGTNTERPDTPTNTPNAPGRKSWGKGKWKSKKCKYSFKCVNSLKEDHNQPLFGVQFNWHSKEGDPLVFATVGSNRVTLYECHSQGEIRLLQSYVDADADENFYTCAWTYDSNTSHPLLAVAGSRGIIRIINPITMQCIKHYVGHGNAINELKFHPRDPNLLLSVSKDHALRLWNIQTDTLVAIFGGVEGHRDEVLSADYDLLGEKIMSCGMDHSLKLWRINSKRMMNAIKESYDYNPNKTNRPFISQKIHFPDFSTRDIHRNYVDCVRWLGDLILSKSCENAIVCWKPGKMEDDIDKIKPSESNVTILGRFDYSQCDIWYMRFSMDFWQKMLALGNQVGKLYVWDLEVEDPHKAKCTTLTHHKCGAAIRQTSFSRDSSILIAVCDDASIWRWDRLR
Polycomb protein SUZ12 (Homo sapiens), sequence (Q15022 whole entry): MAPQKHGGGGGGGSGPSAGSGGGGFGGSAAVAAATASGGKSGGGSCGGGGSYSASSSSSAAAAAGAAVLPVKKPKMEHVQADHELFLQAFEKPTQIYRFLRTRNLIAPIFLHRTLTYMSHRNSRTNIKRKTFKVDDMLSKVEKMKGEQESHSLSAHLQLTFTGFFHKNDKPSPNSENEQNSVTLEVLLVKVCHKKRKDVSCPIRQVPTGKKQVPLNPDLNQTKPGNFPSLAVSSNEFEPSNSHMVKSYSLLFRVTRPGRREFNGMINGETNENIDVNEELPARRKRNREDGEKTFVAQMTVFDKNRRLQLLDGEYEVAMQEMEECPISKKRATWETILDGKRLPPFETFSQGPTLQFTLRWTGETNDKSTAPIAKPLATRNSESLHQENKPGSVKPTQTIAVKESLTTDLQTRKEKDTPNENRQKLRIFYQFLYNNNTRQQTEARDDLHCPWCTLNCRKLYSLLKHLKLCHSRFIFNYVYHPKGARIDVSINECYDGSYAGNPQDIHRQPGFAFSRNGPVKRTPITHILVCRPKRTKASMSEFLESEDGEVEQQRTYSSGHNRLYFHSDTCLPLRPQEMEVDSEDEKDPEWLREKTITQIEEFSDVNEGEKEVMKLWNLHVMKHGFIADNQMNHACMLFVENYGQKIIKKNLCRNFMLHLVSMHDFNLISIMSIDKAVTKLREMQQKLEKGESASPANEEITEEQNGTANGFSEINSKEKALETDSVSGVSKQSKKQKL
Histone-lysine N-methyltransferase EZH2, sequence (Q15910 whole entry): as the sequence (Q15910 whole entry, looked up) above

Compound: CCN(c1cc(-c2ccc(CN3CCN(CCCCCCCOc4cccc5c4C(=O)N(C4CCC(=O)NC4=O)C5=O)CC3)cc2)cc(C(=O)NCc2c(C)cc(C)[nH]c2=O)c1C)C1CCOCC1 (configuration not stated)
- Activity [1]: Active
- Activity (WSUDLCL2 [2]): inactive
- Activity [3]: inactive
- Activity [4]: Dose-Dependent Effect
- Activity (NCI-H1299): Active
- Activity [5]: inactive
- Activity (WSUDLCL2 [6]): Active
- IC50 [7]: 2.7 nM
- Activity [8]: inactive
- Activity [9]: inactive
- Activity [10]: Active
- Activity [11]: Active
- inhibition (WSUDLCL2 [12]): Dose-Dependent Effect
- Activity [13]: Active
- Activity [14]: inactive
- Activity [15]: 75%
- Activity (A549): Active
